Source: ChEMBL document CHEMBL2417428, “Cytotoxic psammaplysin analogues from a Suberea sp. marine sponge and the role of the spirooxepinisoxazoline in their activity” (2013)

Legend:
Format in all cases: functional
[1] = test system: PC-3; test: Cytotoxicity against human PC3 cells after 48 hrs by sulforhodamine B assay; details: PC-3, 48 h
Method in brief: (§1)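 Cells seeded in 96-well plates with test compounds or doxorubicin control and incubated 48 h. Fixed with 50% trichloroacetic acid, stained with 0.4% sulforhodamine B in 1% acetic acid, and washed with 1% acetic acid. Bound dye was extracted with 10 mM Tris base (pH 10.5) and absorbance read at 540 nm for growth inhibition.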

[2] = test system: NCI-H23; test: Cytotoxicity against human NCI-H23 cells after 48 hrs by sulforhodamine B assay; details: NCI-H23, 48 h; method in brief: as §1
[3] = test system: NUGC-3; test: Cytotoxicity against human NUGC3 cells after 48 hrs by sulforhodamine B assay; details: NUGC-3, 48 h; method in brief: as §1
[4] = test system: HCT-15; test: Cytotoxicity against human HCT15 cells after 48 hrs by sulforhodamine B assay; details: HCT-15, 48 h; method in brief: as §1
[5] = test system: MDA-MB-231; test: Cytotoxicity against human MDA-MB-231 cells after 48 hrs by sulforhodamine B assay; details: MDA-MB-231, 48 h; method in brief: as §1
[6] = test system: ACHN; test: Cytotoxicity against human ACHN cells after 48 hrs by sulforhodamine B assay; method in brief: as §1

Row | Compound | GI50 [1] | GI50 [2] | GI50 [3] | GI50 [4] | GI50 [5] | GI50 [6]
1 | N#CC(=O)NCCCOc1c(Br)cc(C(O)CN)cc1Br (configuration not stated) | > 70 µM | > 70 µM | > 70 µM | > 70 µM | > 70000 nM | > 70 µM
2 | COC1=C(Br)C[C@@]2(OC=C1Br)ON=C(C(=O)NCCCOc1c(Br)cc(CCNC=C3C(=O)C=CC3=O)cc1Br)[C@H]2O | 3.7 µM | 7 µM | 4 µM | 7.4 µM | 3900 nM | 10.3 µM
3 | COC1=C(Br)C[C@@]2(OC=C1Br)ON=C(C(=O)NCCCOc1c(Br)cc(C(O)CNC(=O)CCCCCCCCCCCC(C)C)cc1Br)[C@H]2O (some centres not stated) | 25 µM | 27 µM | 26 µM | 24 µM | 21000 nM | 27 µM
4 | COC1=C(Br)C[C@]2(OC=C1Br)ON=C(C(=O)NCCCOc1c(Br)cc(CCN/C=C3/C(=O)CC(Cl)C3=O)cc1Br)[C@@H]2O (mixture of isomers) | 2.3 µM | 6.4 µM | 3.5 µM | 3.3 µM | 1200 nM | 3.3 µM
5 | COC1=C(Br)C[C@]2(OC=C1Br)ON=C(C(=O)NCCCOc1c(Br)cc(C(O)CN/C=C3/C(=O)CC(Cl)C3=O)cc1Br)[C@@H]2O (mixture of isomers) [19-HYDROXYPSAMMAPLYSINE X] | 2.1 µM | 3.5 µM | 4 µM | 3.5 µM | 800 nM | 2.5 µM
6 | COC1=C(Br)C[C@@]2(OC=C1Br)ON=C(C(=O)NCCCOc1c(Br)cc(C(O)CN)cc1Br)[C@H]2O (relative stereo) | 2.7 µM | 3.7 µM | 2.5 µM | 4 µM | 530 nM | 1.6 µM
7 | COC1=C(Br)C[C@@]2(OC=C1Br)ON=C(C(=O)NCCCOc1c(Br)cc(CCN)cc1Br)[C@H]2O (relative stereo) | 6.9 µM | 12.4 µM | 3.8 µM | 3.9 µM | 4300 nM | 5.1 µM
8 | COC1=C(Br)C[C@@]2(OC=C1Br)ON=C(C(=O)NCCCOc1c(Br)cc(C(O)CNC=C3C(=O)C=CC3=O)cc1Br)[C@H]2O (some centres not stated) [19-HYDROXYPSAMMAPLYSINE E] | 1.4 µM | 3.6 µM | 2.3 µM | 3.8 µM | 510 nM | 2.3 µM
9 | N#CC(=O)NCCCOc1c(Br)cc(CCN)cc1Br [CERATINAMINE] | > 70 µM | > 70 µM | > 70 µM | > 70 µM | > 70000 nM | > 70 µM
10 | COc1cccc2c1C(=O)c1c(O)c3c(c(O)c1C2=O)C[C@@](O)(C(=O)CO)C[C@@H]3O[C@H]1C[C@H](N)[C@H](O)[C@H](C)O1 [DOXORUBICIN] | 0.52 µM | 1.9 µM | 0.51 µM | 1.4 µM | 1800 nM | 2 µM
11 | NCCCOc1c(Br)cc(C(O)CN)cc1Br (configuration not stated) [HYDROXYMOLOKA'IAMINE] | > 70 µM | > 70 µM | > 70 µM | > 70 µM | > 70000 nM | > 70 µM
12 | NCCCOc1c(Br)cc(CCN)cc1Br [MOLOKA'IAMINE] | > 70 µM | > 70 µM | > 70 µM | > 70 µM | > 70000 nM | > 70 µM
